# ChEMBL document CHEMBL3351814, “Discovery of selective hexapeptide agonists to human neuromedin U receptors types 1 and 2” (J Med Chem, 2014)
# Active and inactive are the calls of the source. No cut-off for these calls is given here. Where a SMILES comes first, the peptide text is derived from it. [ ]: non-standard residue; d: D form. The star is where a group is joined. Quinoline(6-carbonyl) = O=C(c1ccc2ncccc2c1)*; Propanoyl(3-(3-pyridyl)) = O=C(CCc1cccnc1)*; Acetyl(pyridin-2-yl) = O=C(Cc1ccccn1)*; 1Nal = N[C@@H](Cc1cccc2ccccc12)C(=O)O; Butanoyl(4-cHex) = O=C(CCCC1CCCCC1)*; Propanoyl(3-cHex) = O=C(CCC1CCCCC1)*; Acetyl(3-pyridyl) = O=C(Cc1cccnc1)*; Acetyl(4-pyridyl) = O=C(Cc1ccncc1)*; Butanoyl(4-Ph) = O=C(CCCc1ccccc1)*; Hydrocinnamoyl = O=C(CCc1ccccc1)*; Quinaldoyl = O=C(c1ccc2ccccc2n1)*; Tic = O=C(O)[C@@H]1Cc2ccccc2CN1; Cha = N[C@@H](CC1CCCCC1)C(=O)O; Agb = N=C(N)NCC[C@H](N)C(=O)O; Agp = N=C(N)NC[C@H](N)C(=O)O; Chg = N[C@H](C(=O)O)C1CCCCC1; Nle = CCCC[C@H](N)C(=O)O; Dab = NCC[C@H](N)C(=O)O; Nva = CCC[C@H](N)C(=O)O; Dap = NC[C@H](N)C(=O)O; PhAc = O=C(Cc1ccccc1)*; X1 = O=C(Cn1ccnc1)*
# Target: T1, Neuromedin-U receptor 1 (Homo sapiens) (UniProt Q9HB89)
# T1 sequence (whole entry): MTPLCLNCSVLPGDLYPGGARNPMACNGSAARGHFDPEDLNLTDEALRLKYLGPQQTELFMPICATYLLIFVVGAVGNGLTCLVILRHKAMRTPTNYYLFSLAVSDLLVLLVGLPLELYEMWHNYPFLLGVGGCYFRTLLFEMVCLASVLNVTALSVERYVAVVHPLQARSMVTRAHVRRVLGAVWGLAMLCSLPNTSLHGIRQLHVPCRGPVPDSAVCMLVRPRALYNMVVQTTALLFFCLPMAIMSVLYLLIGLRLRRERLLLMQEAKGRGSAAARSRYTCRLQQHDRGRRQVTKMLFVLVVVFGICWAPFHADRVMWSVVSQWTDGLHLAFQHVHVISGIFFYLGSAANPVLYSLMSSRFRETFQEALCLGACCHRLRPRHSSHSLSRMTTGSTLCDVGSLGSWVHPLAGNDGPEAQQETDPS
# Experiment: Agonist activity at human NMUR1 expressed in HEK293 cells at 1 to 100 nM by calcium mobilization assay relative to NMU
# Format: functional, cell-based
# How it was run: (§1)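 HEK293 cells transiently transfected with human NMUR1 or NMUR2 plasmid (FuGENE6), reseeded 18 h post-transfection at 4.0 × 10^4 cells/well on poly-D-lysine. After 18 h, loaded 40 min with 4 μM Fluo-4-AM in HBSS/HEPES/probenecid buffer pH 7.4 with 1% FCS, then washed. Peptides in buffer with 0.05% BSA and 0.001% Triton X-100. Maximal FLIPR signal expressed as % of hNMU at 1000 nM.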
row,Activity,SMILES
1,Active,CC(C)C[C@H](NC(=O)[C@@H]1Cc2ccccc2CN1)C(=O)N[C@@H](Cc1ccccc1)C(=O)N[C@@H](CCCNC(=N)N)C(=O)N1CCC[C@H]1C(=O)N[C@@H](CCCNC(=N)N)C(=O)N[C@@H](CC(N)=O)C(N)=O (H-[Tic]LFRPRN-NH2)
2,inactive,CC(C)C[C@H](NC(=O)CCc1ccccc1)C(=O)N[C@@H](Cc1ccccc1)C(=O)N[C@@H](CCCNC(=N)N)C(=O)N1CCC[C@H]1C(=O)N[C@@H](CCCNC(=N)N)C(=O)N[C@@H](C)C(N)=O (Hydrocinnamoyl-LFRPRA-NH2)
3,inactive,CC(C)C[C@H](NC(=O)CCc1ccccc1)C(=O)N[C@@H](Cc1ccccc1)C(=O)N[C@@H](CCCNC(=N)N)C(=O)N1CCC[C@H]1C(=O)N[C@@H](CCCNC(=N)N)C(=O)N[C@@H](CC(=O)O)C(N)=O (Hydrocinnamoyl-LFRPRD-NH2)
4,inactive,CC(C)C[C@H](NC(=O)[C@H](CCCNC(=N)N)NC(=O)[C@@H]1CCCN1C(=O)[C@H](CCCNC(=N)N)NC(=O)[C@H](Cc1ccccc1)NC(=O)[C@H](CC(C)C)NC(=O)CCc1ccccc1)C(N)=O (Hydrocinnamoyl-LFRPRL-NH2)
5,Active,CC(C)C[C@H](NC(=O)Cc1ccccc1)C(=O)N[C@@H](Cc1ccccc1)C(=O)N[C@@H](CCCNC(=N)N)C(=O)N1CCC[C@H]1C(=O)N[C@@H](CCCNC(=N)N)C(=O)N[C@@H](CC(N)=O)C(N)=O (PhAc-LFRPRN-NH2)
6,inactive,N=C(N)NCCC[C@H](NC(=O)[C@@H]1CCCN1C(=O)[C@H](CCCNC(=N)N)NC(=O)[C@H](Cc1ccccc1)NC(=O)[C@H](Cc1ccccc1)NC(=O)c1ccc2ccccc2n1)C(=O)N[C@@H](CC(N)=O)C(N)=O (Quinaldoyl-FFRPRN-NH2)
7,Active,N=C(N)NCCC[C@H](NC(=O)[C@@H]1CCCN1C(=O)[C@H](CCCNC(=N)N)NC(=O)[C@H](Cc1ccccc1)NC(=O)[C@H](Cc1ccccc1)NC(=O)Cn1ccnc1)C(=O)N[C@@H](CC(N)=O)C(N)=O (X1-FFRPRN-NH2)
8,Active,N=C(N)NCCC[C@H](NC(=O)[C@@H]1CCCN1C(=O)[C@H](CCCNC(=N)N)NC(=O)[C@H](Cc1ccccc1)NC(=O)[C@H](Cc1ccccc1)NC(=O)Cc1cccnc1)C(=O)N[C@@H](CC(N)=O)C(N)=O ({Acetyl(3-pyridyl)}-FFRPRN-NH2)
9,Active,N=C(N)NCCC[C@H](NC(=O)[C@@H]1CCCN1C(=O)[C@H](CCCNC(=N)N)NC(=O)[C@H](Cc1ccccc1)NC(=O)[C@H](Cc1ccccc1)NC(=O)Cc1ccncc1)C(=O)N[C@@H](CC(N)=O)C(N)=O ({Acetyl(4-pyridyl)}-FFRPRN-NH2)
10,Active,N=C(N)NCCC[C@H](NC(=O)[C@@H]1CCCN1C(=O)[C@H](CCCNC(=N)N)NC(=O)[C@H](Cc1ccccc1)NC(=O)[C@H](Cc1ccccc1)NC(=O)Cc1ccccn1)C(=O)N[C@@H](CC(N)=O)C(N)=O ({Acetyl(pyridin-2-yl)}-FFRPRN-NH2)
11,Active,N=C(N)NCCC[C@H](NC(=O)[C@@H]1CCCN1C(=O)[C@H](CCCNC(=N)N)NC(=O)[C@H](Cc1ccccc1)NC(=O)[C@H](Cc1ccccc1)NC(=O)CCc1cccnc1)C(=O)N[C@@H](CC(N)=O)C(N)=O ({Propanoyl(3-(3-pyridyl))}-FFRPRN-NH2)
12,Active,CC(C)C[C@H](NC(=O)CCc1cccnc1)C(=O)N[C@@H](Cc1ccccc1)C(=O)N[C@@H](CCCNC(=N)N)C(=O)N1CCC[C@H]1C(=O)N[C@@H](CCCNC(=N)N)C(=O)N[C@@H](CC(N)=O)C(N)=O ({Propanoyl(3-(3-pyridyl))}-LFRPRN-NH2)
13,Active,N=C(N)NCCC[C@H](NC(=O)[C@@H]1CCCN1C(=O)[C@H](CCCNC(=N)N)NC(=O)[C@H](Cc1ccccc1)NC(=O)[C@H](Cc1c[nH]c2ccccc12)NC(=O)CCc1cccnc1)C(=O)N[C@@H](CC(N)=O)C(N)=O ({Propanoyl(3-(3-pyridyl))}-WFRPRN-NH2)
14,Active,N=C(N)NCCC[C@H](NC(=O)[C@@H]1CCCN1C(=O)[C@H](CCCNC(=N)N)NC(=O)[C@H](Cc1ccccc1)NC(=O)[C@H](Cc1cccc2ccccc12)NC(=O)CCc1cccnc1)C(=O)N[C@@H](CC(N)=O)C(N)=O ({Propanoyl(3-(3-pyridyl))}-[1Nal]FRPRN-NH2)
15,inactive,N=C(N)NCCC[C@H](NC(=O)[C@@H]1CCCN1C(=O)[C@H](CCCNC(=N)N)NC(=O)[C@H](Cc1ccccc1)NC(=O)[C@H](Cc1ccccc1)NC(=O)c1ccc2ncccc2c1)C(=O)N[C@@H](CC(N)=O)C(N)=O ({Quinoline(6-carbonyl)}-FFRPRN-NH2)

# Target: Neuromedin-U receptor 2 (Homo sapiens, UniProt Q9GZQ4)
# Sequence (Q9GZQ4 whole entry): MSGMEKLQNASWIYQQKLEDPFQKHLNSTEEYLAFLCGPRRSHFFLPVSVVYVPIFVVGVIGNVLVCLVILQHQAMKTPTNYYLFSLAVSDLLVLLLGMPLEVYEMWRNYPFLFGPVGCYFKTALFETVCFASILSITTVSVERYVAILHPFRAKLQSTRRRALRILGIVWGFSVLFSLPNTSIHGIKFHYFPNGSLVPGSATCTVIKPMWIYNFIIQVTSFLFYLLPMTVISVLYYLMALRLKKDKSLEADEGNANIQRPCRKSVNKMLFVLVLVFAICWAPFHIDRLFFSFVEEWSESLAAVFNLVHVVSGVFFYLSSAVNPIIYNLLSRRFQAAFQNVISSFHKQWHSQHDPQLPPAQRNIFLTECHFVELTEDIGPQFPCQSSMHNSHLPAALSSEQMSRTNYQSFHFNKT
# Experiment: Agonist activity at human NMUR2 expressed in HEK293 cells at 1 to 100 nM by calcium mobilization assay relative to NMU
# Format: functional, cell-based
# How it was run: as §1
row,Activity,SMILES
1,Active,CC(C)C[C@H](NC(=O)[C@@H]1Cc2ccccc2CN1)C(=O)N[C@@H](Cc1ccccc1)C(=O)N[C@@H](CCCNC(=N)N)C(=O)N1CCC[C@H]1C(=O)N[C@@H](CCCNC(=N)N)C(=O)N[C@@H](CC(N)=O)C(N)=O (H-[Tic]LFRPRN-NH2)
2,inactive,CC(C)C[C@H](NC(=O)CCc1ccccc1)C(=O)N[C@@H](Cc1ccccc1)C(=O)N[C@@H](CCCCN)C(=O)N1CCC[C@H]1C(=O)N[C@@H](CCCNC(=N)N)C(=O)N[C@@H](CC(N)=O)C(N)=O (Hydrocinnamoyl-LFKPRN-NH2)
3,inactive,CC(C)C[C@H](NC(=O)CCc1ccccc1)C(=O)N[C@@H](Cc1ccccc1)C(=O)N[C@@H](CCCNC(=N)N)C(=O)N1CCC[C@H]1C(=O)N[C@@H](CCCNC(=N)N)C(=O)N[C@@H](C)C(N)=O (Hydrocinnamoyl-LFRPRA-NH2)
4,inactive,CC(C)C[C@H](NC(=O)CCc1ccccc1)C(=O)N[C@@H](Cc1ccccc1)C(=O)N[C@@H](CCCNC(=N)N)C(=O)N1CCC[C@H]1C(=O)N[C@@H](CCCNC(=N)N)C(=O)N[C@@H](CC(=O)O)C(N)=O (Hydrocinnamoyl-LFRPRD-NH2)
5,inactive,CC(C)C[C@H](NC(=O)[C@H](CCCNC(=N)N)NC(=O)[C@@H]1CCCN1C(=O)[C@H](CCCNC(=N)N)NC(=O)[C@H](Cc1ccccc1)NC(=O)[C@H](CC(C)C)NC(=O)CCc1ccccc1)C(N)=O (Hydrocinnamoyl-LFRPRL-NH2)
6,Active,CC(C)C[C@H](NC(=O)CCc1ccccc1)C(=O)N[C@@H](Cc1ccccc1)C(=O)N[C@@H](CCNC(=N)N)C(=O)N1CCC[C@H]1C(=O)N[C@@H](CCCNC(=N)N)C(=O)N[C@@H](CC(N)=O)C(N)=O (Hydrocinnamoyl-LF[Agb]PRN-NH2)
7,Active,CC(C)C[C@H](NC(=O)CCc1ccccc1)C(=O)N[C@@H](Cc1ccccc1)C(=O)N[C@@H](CNC(=N)N)C(=O)N1CCC[C@H]1C(=O)N[C@@H](CCCNC(=N)N)C(=O)N[C@@H](CC(N)=O)C(N)=O (Hydrocinnamoyl-LF[Agp]PRN-NH2)
8,Active,CC(C)C[C@H](NC(=O)CCc1ccccc1)C(=O)N[C@@H](Cc1ccccc1)C(=O)N[C@@H](CCN)C(=O)N1CCC[C@H]1C(=O)N[C@@H](CCCNC(=N)N)C(=O)N[C@@H](CC(N)=O)C(N)=O (Hydrocinnamoyl-LF[Dab]PRN-NH2)
9,Active,CC(C)C[C@H](NC(=O)CCc1ccccc1)C(=O)N[C@@H](Cc1ccccc1)C(=O)N[C@@H](CN)C(=O)N1CCC[C@H]1C(=O)N[C@@H](CCCNC(=N)N)C(=O)N[C@@H](CC(N)=O)C(N)=O (Hydrocinnamoyl-LF[Dap]PRN-NH2)
10,Active,CC(C)C[C@H](NC(=O)CCc1ccccc1)C(=O)N[C@@H](CC1CCCCC1)C(=O)N[C@@H](CCCNC(=N)N)C(=O)N1CCC[C@H]1C(=O)N[C@@H](CCCNC(=N)N)C(=O)N[C@@H](CC(N)=O)C(N)=O (Hydrocinnamoyl-L[Cha]RPRN-NH2)
11,Active,CC(C)C[C@H](NC(=O)CCCc1ccccc1)C(=O)N[C@@H](Cc1ccccc1)C(=O)N[C@@H](CCCNC(=N)N)C(=O)N1CCC[C@H]1C(=O)N[C@@H](CCCNC(=N)N)C(=O)N[C@@H](CC(N)=O)C(N)=O ({Butanoyl(4-Ph)}-LFRPRN-NH2)
12,Active,CC(C)C[C@H](NC(=O)CCCC1CCCCC1)C(=O)N[C@@H](Cc1ccccc1)C(=O)N[C@@H](CCCNC(=N)N)C(=O)N1CCC[C@H]1C(=O)N[C@@H](CCCNC(=N)N)C(=O)N[C@@H](CC(N)=O)C(N)=O ({Butanoyl(4-cHex)}-LFRPRN-NH2)
13,Active,CC(C)C[C@H](NC(=O)CCC1CCCCC1)C(=O)N[C@@H](Cc1ccccc1)C(=O)N[C@@H](CCCNC(=N)N)C(=O)N1CCC[C@H]1C(=O)N[C@@H](CCCNC(=N)N)C(=O)N[C@@H](CC(N)=O)C(N)=O ({Propanoyl(3-cHex)}-LFRPRN-NH2)
14,Active,CC[C@H](C)[C@H](NC(=O)[C@H](CC(C)C)NC(=O)CCC1CCCCC1)C(=O)N[C@@H](CN)C(=O)N1CCC[C@H]1C(=O)N[C@@H](CCCNC(=N)N)C(=O)N[C@@H](CC(N)=O)C(N)=O ({Propanoyl(3-cHex)}-LI[Dap]PRN-NH2)
15,Active,CC(C)C[C@H](NC(=O)CCC1CCCCC1)C(=O)N[C@@H](CC1CCCCC1)C(=O)N[C@@H](CCCNC(=N)N)C(=O)N1CCC[C@H]1C(=O)N[C@@H](CCCNC(=N)N)C(=O)N[C@@H](CC(N)=O)C(N)=O ({Propanoyl(3-cHex)}-L[Cha]RPRN-NH2)
16,Active,CC(C)C[C@H](NC(=O)CCC1CCCCC1)C(=O)N[C@@H](CC1CCCCC1)C(=O)N[C@@H](CN)C(=O)N1CCC[C@H]1C(=O)N[C@@H](CCCNC(=N)N)C(=O)N[C@@H](CC(N)=O)C(N)=O ({Propanoyl(3-cHex)}-L[Cha][Dap]PRN-NH2)
17,Active,CC(C)C[C@H](NC(=O)CCC1CCCCC1)C(=O)N[C@H](C(=O)N[C@@H](CN)C(=O)N1CCC[C@H]1C(=O)N[C@@H](CCCNC(=N)N)C(=O)N[C@@H](CC(N)=O)C(N)=O)C1CCCCC1 ({Propanoyl(3-cHex)}-L[Chg][Dap]PRN-NH2)
18,Active,CCCC[C@H](NC(=O)[C@H](CC(C)C)NC(=O)CCC1CCCCC1)C(=O)N[C@@H](CN)C(=O)N1CCC[C@H]1C(=O)N[C@@H](CCCNC(=N)N)C(=O)N[C@@H](CC(N)=O)C(N)=O ({Propanoyl(3-cHex)}-L[Nle][Dap]PRN-NH2)
19,Active,CCC[C@H](NC(=O)[C@H](CC(C)C)NC(=O)CCC1CCCCC1)C(=O)N[C@@H](CN)C(=O)N1CCC[C@H]1C(=O)N[C@@H](CCCNC(=N)N)C(=O)N[C@@H](CC(N)=O)C(N)=O ({Propanoyl(3-cHex)}-L[Nva][Dap]PRN-NH2)
